Test results from paper PMC9488007 (Environmental Science and Ecotechnology, 2020).
Converted amounts (≈) assume the structure as drawn.

Assays:
[1] = Desorption kinetics of bisphenols from bisphenol-attached PVC microplastics; format: physicochemical
Method in brief: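 Bisphenol-loaded PVC from the adsorption step was placed in water or simulated intestinal fluid (NaCl 0.12 M, Na2CO3 0.02 M, sodium taurocholate 15.5 mM) in sealed 1 L glass bottles. Bottles were agitated rotationally at 200 rpm in an oil bath. Bisphenol was measured in filtered supernatant at intervals from 0 to 75 h. Run in triplicate.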

Desorption isotherms = format: physicochemical
[2] = Adsorption of bisphenols onto PVC microplastics; format: physicochemical; conditions: 1.5 g PVC microplastics in 1 L, 48 h, room temperature
Method in brief: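 Each bisphenol was dissolved in ethanol, then diluted in a 1 L glass bottle to initial concentrations of 0 to 1.0 mg L-1. PVC microplastics were added, and bottles were shaken at 200 rpm until adsorption equilibrium. Supernatants were filtered through a glass microfiber filter before bisphenol quantification. Run in triplicate.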

[3] = system: grass carp hepatocyte cell line, L8824; assay: cells; format: cell-based; conditions: for Cytotoxicity (proliferation reduction), L8824: high concentration (2 mg L^−1)
[4] = system: human breast adenocarcinoma cells, MCF-7; assay: cells; format: cell-based; conditions: for Cytotoxicity (proliferation reduction), MCF-7: high concentration (2 mg L^−1)
[5] = format: physicochemical; conditions: high concentration (2 mg L^−1)
[6] = Physicochemical properties of the five bisphenols; conditions: calculated from log Kow and pKa
[7] = water, ref Wu et al.^3; cited from earlier work
[8] = calculated for concentration desorbed in warm-I
[9] = calculated for concentration desorbed in water

Oc1ccc(Cc2ccc(O)cc2)cc1 [BPF, bisphenol F]
Fslow, slow fraction ([1]; cold-I, pH 7.5, 291 K): 0.335±0.002
krap, rapid desorption rate constant ([1]; cold-I, pH 7.5, 291 K): 0.662±0.241 10^-2 h^-1
kslow, slow desorption rate constant ([1]; cold-I, pH 7.5, 291 K): 6.906±0.579 10^-4 h^-1
kvs, very slow desorption rate constant ([1]; cold-I, pH 7.5, 291 K): 2.367±0.112 10^-5 h^-1
Fslow, slow fraction ([1]; warm-I, pH 6.5, 311 K): 0.308±0.003
Fvs, very slow fraction ([1]; warm-I, pH 6.5, 311 K): 0.005±0.001
krap, rapid desorption rate constant ([1]; warm-I, pH 6.5, 311 K): 1.744±0.373 10^-2 h^-1
kslow, slow desorption rate constant ([1]; warm-I, pH 6.5, 311 K): 9.877±1.415 10^-4 h^-1
kvs, very slow desorption rate constant ([1]; warm-I, pH 6.5, 311 K): 5.778±0.325 10^-5 h^-1
Fslow, slow fraction ([1]; water, pH 7.0, 291 K): 0.371±0.004
Fvs, very slow fraction ([1]; water, pH 7.0, 291 K): 0.051±0.002
krap, rapid desorption rate constant ([1]; water, pH 7.0, 291 K): 0.619±0.179 10^-2 h^-1
kslow, slow desorption rate constant ([1]; water, pH 7.0, 291 K): 6.659±0.441 10^-4 h^-1
kvs, very slow desorption rate constant ([1]; water, pH 7.0, 291 K): <0.01 10^-5 h^-1
HI, hysteresis index (Desorption isotherms; warm-I): <0
kFd, Freundlich constant for desorption (Desorption isotherms; warm-I (Table 2)): 0.388 mg^−1/n·L^−1/n·g^−1
n, surface heterogeneity constant (desorption) (Desorption isotherms; warm-I (Table 2)): 1.186
HI, hysteresis index (Desorption isotherms; water): 0.252
kFd, Freundlich constant for desorption (Desorption isotherms; water (Table 2)): 0.720 mg^−1/n·L^−1/n·g^−1
n, surface heterogeneity constant (desorption) (Desorption isotherms; water (Table 2)): 1.594
amount of bisphenol adsorbed on the PVC [2]: 0.16 mg/g
IC50 to L8824 ([3]; 72 h exposure, 291 K, MTT): 2.26 ± 0.43 µg/mL (≈ 11.3 µM)
Cytotoxicity (proliferation reduction), L8824 [3, 8]: 33.24%
Cytotoxicity (proliferation reduction), L8824 [3, 9]: 27.15%
IC50 ([3]; read-out: IC50 to L8824, 72 h exposure, 291 K, MTT): 11.3 ± 2.12 µM
IC50 to MCF-7 ([4]; 72 h exposure, 311 K, MTT): 6.39 ± 0.34 µg/mL (≈ 31.9 µM)
Cytotoxicity (proliferation reduction), MCF-7 [4, 8]: 26.54%
Cytotoxicity (proliferation reduction), MCF-7 [4, 9]: 20.83%
IC50 ([4]; read-out: IC50 to MCF-7, 72 h exposure, 311 K, MTT): 31.9 ± 1.69 µM
desorbed concentration, Warm-I [5]: 0.59 mg/L
log Dow [6]: 2.80
kFa, Freundlich constant for adsorption [7]: 0.575 mg^−1/n·L^−1/n·g^−1
n, surface heterogeneity constant (adsorption) [7]: 1.13
